Measurements: ChEMBL document CHEMBL1126882, “Orally active central dopamine and serotonin receptor ligands: 5-, 6-, 7-, and 8-[[trifluoromethyl)sulfonyl]oxy]-2-(di-n-propylamino)tetralins and the formation of active metabolites in vivo” (J Med Chem, 1993)
Activity calls are given as the source filed them. No cut-off for these calls is given here.

Columns and labels:
[1] = Effective dose for half-maximal decrease in the accumulation of 5-hydroxytryptophan (5-HTP) in reserpinized rat brain hemispheral area by po administration; type: functional
Method in brief: (§1)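 Male Sprague-Dawley rats (200-300 g) got reserpine 5 mg/kg sc 18 h before. The test drug (saline) was given sc or po (po rats fasted 18 h), with NSD 1015, 30 min before decapitation. DOPA and 5-HTP in limbic, striatal and hemispheral tissue were measured by HPLC-ED. ED50 (half-maximal decrease) was taken from 4-6-dose curves, with deviation estimated graphically from SEM.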

[2] = target: T1, Dopamine receptor (Rattus norvegicus) (UniProt P25115+P19020+P30729+P18901+P61169); experiment: Effective dose for half-maximal decrease in the accumulation of DOPA in reserpinized rat brain hemispheral area by po administration; type: functional, organism-based; method in brief: as §1
[3] = target: T1, Dopamine receptor (Rattus norvegicus); experiment: Effective dose for half-maximal decrease in the accumulation of DOPA in reserpinized rat brain striatal area by sc administration; partial response at the highest dose tested; type: functional, organism-based; method in brief: as §1
D(2) dopamine receptor [4] = target: T2, D(2) dopamine receptor (Rattus norvegicus, UniProt P61169); experiment: Binding affinity against dopamine receptor D2 in rat brain tissue using [3H]spiperone; type: tissue-based
Method in brief: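 Rat striatal membranes were prepared in 50 mM potassium phosphate (pH 7.4). They were incubated with 0.5 nM [3H]spiperone (3 mg original tissue) for 10 min at 37 °C. Specific binding was defined with 10 μM 6,7-ADTN. Six drug concentrations (10⁻⁴-10⁻⁹ M) were tested, in triplicate or in a single experiment.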

[5] = Effective dose for half-maximal decrease in the accumulation of 5-hydroxytryptophan (5-HTP) in reserpinized rat brain striatal area by po administration; type: functional; method in brief: as §1
[6] = Area under curve ratio was determined (po/iv); type: functional
Method in brief: (§2)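 Male Sprague-Dawley rats (300 g) with arterial catheters were dosed 24 h after surgery. Doses: 40 μmol/kg po by gavage and 5 μmol/kg iv, or 20 po and 1 iv. Po rats were fasted 18 h. Blood was sampled from 5 min to 12 h and measured by GC-MS after extraction at pH 11 against an internal standard, samples in duplicate. AUC po/iv came from n = 4 per route. Half-life was read graphically from the oral elimination phase.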

Rattus norvegicus [7] = species: Rattus norvegicus; experiment: DA agonist induced behavior was charecterised by increased locomotion, sniffing and licking.+ indicates low intensity of behavioral effect; type: functional, organism-based
Method in brief: (§3)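 Male Sprague-Dawley rats (200-300 g) given reserpine 5 mg/kg sc in the neck 18 h before testing. The test compound, in 0.9% saline, was given sc in the neck (n = 4-5). Rats were placed singly in photocell motility meters right after dosing. Counts were recorded over 30 min, alongside gross behavioural observation of 5-HT and DA signs. Statistics: ANOVA with Fischer's PLSD versus reserpine controls.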

[8] = target: T1, Dopamine receptor (Rattus norvegicus); experiment: Effective dose for half-maximal decrease in the accumulation of DOPA in reserpinized rat brain limbic area by po administration; partial response at the highest dose tested; type: functional, organism-based; method in brief: as §1
[9] = target: T1, Dopamine receptor (Rattus norvegicus); experiment: Effective dose for half-maximal decrease in the accumulation of DOPA in reserpinized rat brain limbic area by sc administration; partial response at the highest dose tested; type: functional, organism-based; method in brief: as §1
[10] = target: T1, Dopamine receptor (Rattus norvegicus); experiment: Effective dose for half-maximal decrease in the accumulation of DOPA in reserpinized rat brain striatal area by po administration; partial response at the highest dose tested; type: functional, organism-based; method in brief: as §1
[11] = Effective dose for half-maximal decrease in the accumulation of 5-hydroxytryptophan (5-HTP) in reserpinized rat brain hemispheral area by sc administration; type: functional; method in brief: as §1
Rattus norvegicus [12] = experiment: post-synaptic agonistic effects by increase in locomotor activity at the dose of 50 umol/kg, sc in reserpinized rat (p<0.005); type: functional
[13] = Effective dose for half-maximal decrease in the accumulation of 5-hydroxytryptophan (5-HTP) in reserpinized rat brain limbic area by sc administration; type: functional; method in brief: as §1
[14] = Effective dose for half-maximal decrease in the accumulation of 5-hydroxytryptophan (5-HTP) in reserpinized rat brain striatal area by sc administration; type: functional; method in brief: as §1
[15] = Effective dose for half-maximal decrease in the accumulation of 5-hydroxytryptophan (5-HTP) in reserpinized rat brain limbic area by po administration; type: functional; method in brief: as §1
[16] = target: T3, 5-hydroxytryptamine receptor 1A (Rattus norvegicus, UniProt P19327); experiment: Binding affinity against 5-hydroxytryptamine 1A receptor in homogenated rat brain tissue, using by [3H]8-OH-DPAT as radioligand; type: tissue-based
T3 sequence (P19327 whole entry): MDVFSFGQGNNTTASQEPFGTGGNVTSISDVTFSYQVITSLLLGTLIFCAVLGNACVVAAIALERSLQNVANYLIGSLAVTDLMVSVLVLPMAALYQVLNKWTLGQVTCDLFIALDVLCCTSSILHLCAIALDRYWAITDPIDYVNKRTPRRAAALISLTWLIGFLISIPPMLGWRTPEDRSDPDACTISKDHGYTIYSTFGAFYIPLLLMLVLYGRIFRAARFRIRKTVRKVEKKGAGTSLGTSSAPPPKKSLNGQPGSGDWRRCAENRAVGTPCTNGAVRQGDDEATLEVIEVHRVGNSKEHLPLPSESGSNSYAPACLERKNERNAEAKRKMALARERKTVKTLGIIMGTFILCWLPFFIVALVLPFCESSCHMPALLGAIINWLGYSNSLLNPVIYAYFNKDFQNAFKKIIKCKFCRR
Method in brief: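 Rat brain homogenate was washed and preincubated in 50 mM Tris (pH 8.0) containing NaCl, CaCl2 and MgCl2, plus 10 μM pargyline. Nonspecific binding was defined with 10 μM 5-HT. Six drug concentrations (10⁻⁴-10⁻⁹ M) were tested, triplicate or single run. IC50 came from a semilog plot with linear regression.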

[17] = target: T1, Dopamine receptor (Rattus norvegicus); experiment: Effective dose for half-maximal decrease in the accumulation of DOPA in reserpinized rat brain hemispheral area by sc administration; Inactive; type: functional, organism-based; method in brief: as §1
[18] = Half-lives were estimated from the elimination phase of the blood conc-time curve after oral administration; type: ADME, organism-based; conditions: whole blood; method in brief: as §2
Rattus norvegicus [19] = experiment: Effective dose for half-maximal decrease in the accumulation of 5-hydroxytryptophan (5-HTP) in reserpinized rat brain hemispheral area by sc administration; Inactive; type: functional, organism-based; method in brief: as §1
Rattus norvegicus [20] = experiment: Effective dose for half-maximal decrease in the accumulation of 5-hydroxytryptophan (5-HTP) in reserpinized rat brain limbic area by sc administration; Inactive; type: functional, organism-based; method in brief: as §1
[21] = target: T1, Dopamine receptor (Rattus norvegicus); experiment: Effective dose for half-maximal decrease in the accumulation of DOPA in reserpinized rat brain limbic area by po administration; type: functional, organism-based; method in brief: as §1
[22] = target: T1, Dopamine receptor (Rattus norvegicus); experiment: Effective dose for half-maximal decrease in the accumulation of DOPA in reserpinized rat brain limbic area by sc administration; type: functional, organism-based; method in brief: as §1
[23] = target: T1, Dopamine receptor (Rattus norvegicus); experiment: Effective dose for half-maximal decrease in the accumulation of DOPA in reserpinized rat brain striatal area by sc administration; type: functional, organism-based; method in brief: as §1
[24] = target: T1, Dopamine receptor (Rattus norvegicus); experiment: Effective dose for half-maximal decrease in the accumulation of DOPA in reserpinized rat brain striatal area by po administration; type: functional, organism-based; method in brief: as §1
Rattus norvegicus [25] = experiment: Effective dose for half-maximal decrease in the accumulation of 5-hydroxytryptophan (5-HTP) in reserpinized rat brain striatal area by sc administration; Inactive; type: functional, organism-based; method in brief: as §1
Rattus norvegicus [26] = species: Rattus norvegicus; experiment: 5-HT behavioral syndrome was determined by observing flat body posture and forepaw threading in rat.++ indicates […] intensity of behavioral effect; type: functional, organism-based; method in brief: as §3
[27] = target: T1, Dopamine receptor (Rattus norvegicus); experiment: Effective dose for half-maximal decrease in the accumulation of DOPA in reserpinized rat brain hemispheral area by sc administration; partial response at the highest dose tested; type: functional, organism-based; method in brief: as §1
Rattus norvegicus [28] = species: Rattus norvegicus; experiment: DA agonist induced behavior was charecterised by increased locomotion, sniffing and licking.++ indicates high intensity of behavioral effect; type: functional, organism-based; method in brief: as §3
Rattus norvegicus [29] = experiment: Effective dose for half-maximal decrease in the accumulation of 5-hydroxytryptophan (5-HTP) in reserpinized rat brain hemispheral area by sc administration; Partial response at the highest dose tested; type: functional, organism-based; method in brief: as §1
[30] = target: T1, Dopamine receptor (Rattus norvegicus); experiment: Effective dose for half-maximal decrease in the accumulation of DOPA in reserpinized rat brain hemispheral area by sc administration; Partial response at the highest dose tested; type: functional, organism-based; method in brief: as §1
Rattus norvegicus [31] = experiment: Effective dose for half-maximal decrease in the accumulation of 5-hydroxytryptophan (5-HTP) in reserpinized rat brain striatal area by po administration; Partial response at the highest dose tested; type: functional, organism-based; method in brief: as §1
Rattus norvegicus [32] = experiment: post-synaptic agonistic effects by increase in locomotor activity at the dose of 50 umol/kg, sc in reserpinized rat; type: functional
D(2) dopamine receptor [33] = target: T2, D(2) dopamine receptor; experiment: Binding affinity against dopamine receptor D2 in homogenated rat brain tissue, using by ([3H]N00437) as radioligand; type: tissue-based
Method in brief: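 Striata from male Wistar rats were washed in Tris (pH 7.5) containing EDTA, KCl and CaCl2. Tissue (1.25 mg original) was incubated with 0.2 nM [3H]-N-0437 (final) for 90 min at 25 °C, then filtered and counted by scintillation. Nonspecific binding was defined with 1 μM 6,7-ADTN. IC50 was read from a hand-fitted sigmoid curve, in triplicate.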

Rattus norvegicus [34] = experiment: Effective dose for half-maximal decrease in the accumulation of 5-hydroxytryptophan (5-HTP) in reserpinized rat brain striatal area by sc administration; Partial response at the highest dose tested; type: functional, organism-based; method in brief: as §1
Rattus norvegicus [35] = experiment: Effective dose for half-maximal decrease in the accumulation of 5-hydroxytryptophan (5-HTP) in reserpinized rat brain limbic area by sc administration; partial response at the highest dose tested; type: functional, organism-based; method in brief: as §1
Rattus norvegicus [36] = experiment: Effective dose for half-maximal decrease in the accumulation of 5-hydroxytryptophan (5-HTP) in reserpinized rat brain striatal area by sc administration; partial response at the highest dose tested; type: functional, organism-based; method in brief: as §1

T2 sequence (P61169 whole entry): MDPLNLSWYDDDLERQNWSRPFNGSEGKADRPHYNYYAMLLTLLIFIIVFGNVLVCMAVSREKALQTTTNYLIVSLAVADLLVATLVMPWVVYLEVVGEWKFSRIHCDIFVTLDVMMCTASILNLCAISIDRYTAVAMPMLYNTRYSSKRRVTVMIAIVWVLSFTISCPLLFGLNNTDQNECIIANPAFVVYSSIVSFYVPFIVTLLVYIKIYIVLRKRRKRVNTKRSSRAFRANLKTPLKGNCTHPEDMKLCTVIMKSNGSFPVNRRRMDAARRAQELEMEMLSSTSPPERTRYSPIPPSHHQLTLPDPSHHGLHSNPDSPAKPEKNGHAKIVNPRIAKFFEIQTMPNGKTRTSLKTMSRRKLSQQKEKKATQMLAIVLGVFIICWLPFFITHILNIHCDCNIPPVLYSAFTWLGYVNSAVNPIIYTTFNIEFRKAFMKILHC

SMILES	ED50 [1] [µmol/kg]	ED50 [2] [µmol/kg]	ED50 [3]	Ki (D(2) dopamine receptor [4]) [nM]	ED50 [5] [µmol/kg]	Ratio [6]	ED50 [9]	ED50 [11] [µmol/kg]	Counts/30 (Rattus norvegicus [12]) [min]	ED50 [13] [µmol/kg]	ED50 [14] [µmol/kg]	ED50 [15] [µmol/kg]	Ki [16] [nM]	ED50 [17]	half-life [18] [h]	ED50 (Rattus norvegicus [19])	ED50 (Rattus norvegicus [20])	ED50 [21] [µmol/kg]	ED50 [22] [µmol/kg]	ED50 [23] [µmol/kg]	also measured
CCCN(CCC)C1CCc2cccc(OS(=O)(=O)C(F)(F)F)c2C1 (stereo unspecified)	1.2	30	Weak activity	670	1.5	11.2	Weak activity	10	110	5.9	15	1.2	9.6	inactive	1.5	–	–	–	–	–	Behavioral syndrome (Rattus norvegicus [7]): Partially active; ED50 [8]: Weak activity; ED50 [10]: Weak activity
CCCN(CCC)C1CCc2c(cccc2OC)C1 (stereo unspecified)	0.3	0.3	–	100	0.5	–	–	–	–	–	–	0.4	440	inactive	–	inactive	inactive	0.2	0.01	0.02	ED50 [24]: 0.2 µmol/kg; ED50 (Rattus norvegicus [25]): inactive
CCCNC1CCc2cccc(OS(=O)(=O)C(F)(F)F)c2C1 (stereo unspecified)	–	–	Weak activity	1360	–	–	Weak activity	1.1	120	1.2	0.8	–	3.8	–	–	–	–	–	–	–	Behavioral syndrome (Rattus norvegicus [26]): Active; ED50 [27]: Weak activity
CCCN(CCC)C1CCc2c(cccc2OS(=O)(=O)C(F)(F)F)C1 (stereo unspecified)	5.4	–	–	64	–	8.5	–	–	–	–	–	3	160	–	1.5	–	inactive	6.2	0.4	0.5	Behavioral observation (Rattus norvegicus [28]): Active; ED50 (Rattus norvegicus [29]): Weak activity; ED50 [30]: Weak activity; ED50 (Rattus norvegicus [31]): Weak activity; Counts/30 min (Rattus norvegicus [32]): 170; ED50 [24]: 7.9 µmol/kg; Ki (D(2) dopamine receptor [33]): 28 nM; ED50 (Rattus norvegicus [34]): Weak activity
CCCN(CCC)C1CCc2ccc(OS(=O)(=O)C(F)(F)F)cc2C1 (stereo unspecified)	–	–	–	1300	–	–	–	27	170	–	34	–	360	–	–	–	–	–	1.6	0.4	ED50 (Rattus norvegicus [35]): Weak activity; ED50 [27]: Weak activity; Ki (D(2) dopamine receptor [33]): 150 nM
CCCN(CCC)C1CCc2ccc(OC)cc2C1 (stereo unspecified)	–	–	Weak activity	–	–	–	Weak activity	–	–	–	–	–	–	inactive	–	inactive	–	–	–	–	ED50 (Rattus norvegicus [35]): Weak activity; ED50 (Rattus norvegicus [36]): Weak activity
